Holding throughout (assay type): functional
In experiment [1] the test system is H4. Nature of the experiment: Increase in light chain 3-GFP+ autophagosome vesicle area per cell in human H4 cells at 5.1 uM after 24 hrs by high throughput fluorescence microscopy relative to control. An outline of the steps:
(§1)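 H4 cells stably expressing LC3-GFP, seeded in 96-well plates and exposed to compound for 24 h; screening concentrations were 3–12 μM, with rapamycin 0.22 μM and bafilomycin A1 0.40 μM. Cells fixed in 4% paraformaldehyde and stained with 3 μg/ml DAPI. Number, size and intensity of LC3-GFP spots measured by high-throughput fluorescence microscopy and expressed as percent of DMSO-treated wells. Rapamycin was the positive control. Triplicate wells, mean ± SD; experiments repeated three times.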

Experiment [2] deals with H4. Nature of the experiment: Increase in light chain 3-GFP+ autophagosome vesicle number per cell in human H4 cells at 5.1 uM after 24 hrs by high throughput fluorescence microscopy relative to control. A digest of the protocol: (§2)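 H4 cells stably expressing LC3-GFP were grown in DMEM with 10% FBS and 2 mM L-glutamine at 37°C, 5% CO2. They were exposed to each compound for 24 h, with DMSO as negative and rapamycin as positive control. Cells were then fixed in 4% paraformaldehyde and stained with 3 μg/ml DAPI. High-throughput fluorescence imaging scored LC3-GFP spot number, size and intensity, expressed relative to DMSO. Mean ± SD of triplicates; experiments repeated three times.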

Experiment [3] concerns H4. Nature of the experiment: Increase in light chain 3-GFP+ autophagosome vesicle intensity per cell in human H4 cells at 5.1 uM after 24 hrs by high throughput fluorescence microscopy relative to control. An outline of the steps:
as §2

In experiment [4] the test system is H4. Nature of the experiment: Induction of light chain 3-GFP level in human H4 cells at 5.1 uM after 24 hrs by high throughput fluorescence microscopy relative to control. A digest of the protocol: (§3)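 H4 cells stably expressing LC3-GFP, grown in DMEM with 10% FBS, penicillin/streptomycin and 2 mM L-glutamine at 37°C, 5% CO2. Cells were seeded in 96-well plates and exposed to library compounds at 3–12 μM for 24 h, then fixed in 4% paraformaldehyde and stained with 3 μg/ml DAPI. LC3-GFP spot number, size and intensity were measured by high-throughput fluorescence microscopy and expressed relative to DMSO. Triplicates, mean ± SD.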

Experiment [5] relates to H4. Nature of the experiment: Effect on FYVE-RFP+ vesicle intensity per cell in human H4 cells after 2 hrs relative to control. Also noted: concentration or dose not given beside the values. An outline of the steps: (§4)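 H4 cells stably expressing FYVE-RFP (H4-FYVE), grown in DMEM with 10% FBS, penicillin/streptomycin and 2 mM L-glutamine at 37°C, 5% CO2, seeded in 96-well plates and exposed to compound. Fixed in 4% paraformaldehyde, nuclei stained with 3 μg/ml DAPI, FYVE-RFP+ vesicles quantified by high-throughput fluorescence microscopy against DMSO control. Triplicate wells, mean ± SD.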

Experiment [6] deals with H4. In words: Effect on FYVE-RFP+ vesicle intensity per cell in human H4 cells after 4 hrs relative to control. Also noted: concentration or dose not given beside the values. A digest of the protocol:
as §4

In experiment [7] the test system is H4. In words: Effect on FYVE-RFP+ vesicle intensity per cell in human H4 cells after 8 hrs relative to control. Also on record: concentration or dose not given beside the values. A digest of the protocol:
as §4

Experiment [8] has as its system H4. In words: Increase in long-lived protein degradation in human H4 cells after 1 hr relative to control. Also noted: concentration or dose not given beside the values.
Experiment [9] relates to H4. In words: Increase in long-lived protein degradation in human H4 cells after 2 hrs relative to control. Also on record: concentration or dose not given beside the values.
In experiment [10] the test system is H4. In words: Increase in long-lived protein degradation in human H4 cells after 4 hrs relative to control. Also on record: concentration or dose not given beside the values.
The test system of experiment [11] is H4. Nature of the experiment: Increase in long-lived protein degradation in human H4 cells after 24 hrs relative to control. Also noted: concentration or dose not given beside the values.
Experiment [12] deals with H4. Nature of the experiment: Increase in light chain 3-GFP+ autophagosome vesicle number per cell in human H4 cells at 6.4 uM after 24 hrs by high throughput fluorescence microscopy relative to control. A digest of the protocol:
as §2

For experiment [13], the system named is H4. In words: Increase in light chain 3-GFP+ autophagosome vesicle area per cell in human H4 cells at 6.4 uM after 24 hrs by high throughput fluorescence microscopy relative to control. A digest of the protocol: as §1
The test system of experiment [14] is H4. Nature of the experiment: Increase in light chain 3-GFP+ autophagosome vesicle intensity per cell in human H4 cells at 6.4 uM after 24 hrs by high throughput fluorescence microscopy relative to control. An outline of the steps: as §2
Experiment [15] has as its system H4. Nature of the experiment: Decrease in FYVE-RFP+ vesicle intensity per cell in human H4 cells after 2 hrs relative to control. Also noted: concentration or dose not given beside the values. An outline of the steps:
as §4

Experiment [16] concerns H4. Nature of the experiment: Decrease in FYVE-RFP+ vesicle intensity per cell in human H4 cells after 4 hrs relative to control. Also on record: concentration or dose not given beside the values. A digest of the protocol: as §4
Experiment [17] deals with H4. Nature of the experiment: Decrease in FYVE-RFP+ vesicle intensity per cell in human H4 cells after 8 hrs relative to control. Also on record: concentration or dose not given beside the values. An outline of the steps:
as §4

The subject of experiment [18] is H4. Nature of the experiment: Induction of light chain 3-GFP level in human H4 cells at 6.4 uM after 24 hrs by high throughput fluorescence microscopy relative to control. A digest of the protocol: as §3
Experiment [19] relates to H4. In words: Increase in light chain 3-GFP+ autophagosome vesicle area per cell in human H4 cells at 7.4 uM after 24 hrs by high throughput fluorescence microscopy relative to control. An outline of the steps:
(§5)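 H4 cells stably expressing LC3-GFP, seeded in 96-well plates and exposed to compound for 24 h; fixed in 4% paraformaldehyde, nuclei stained with 3 μg/ml DAPI. Automated fluorescence microscopy scored number, size and intensity of LC3-GFP spots; values expressed relative to DMSO-treated wells, rapamycin positive control. Triplicate wells, mean ± SD; experiments repeated three times.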

Experiment [20] has as its system H4. In words: Increase in light chain 3-GFP+ autophagosome vesicle number per cell in human H4 cells at 7.4 uM after 24 hrs by high throughput fluorescence microscopy relative to control. A digest of the protocol:
(§6)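 H4 cells stably expressing LC3-GFP, kept in DMEM/10% FBS at 37°C, 5% CO2, were seeded in 96-well plates and exposed to compound for 24 h. Cells were then fixed in 4% paraformaldehyde and stained with 3 μg/ml DAPI. Automated fluorescence microscopy scored the number, size and intensity of LC3-GFP spots. Values are percent of DMSO wells, in triplicate, mean ± SD. Rapamycin served as positive control.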

Experiment [21] concerns H4. In words: Increase in light chain 3-GFP+ autophagosome vesicle intensity per cell in human H4 cells at 7.4 uM after 24 hrs by high throughput fluorescence microscopy relative to control. A digest of the protocol: as §5
Experiment [22] concerns H4. In words: Induction of light chain 3-GFP level in human H4 cells at 7.4 uM after 24 hrs by high throughput fluorescence microscopy relative to control. An outline of the steps: as §6
The subject of experiment [23] is H4. Nature of the experiment: Increase in light chain 3-GFP+ autophagosome vesicle number per cell in human H4 cells at 7.6 uM after 24 hrs by high throughput fluorescence microscopy relative to control. A digest of the protocol:
as §2

Experiment [24] deals with H4. In words: Increase in light chain 3-GFP+ autophagosome vesicle area per cell in human H4 cells at 7.6 uM after 24 hrs by high throughput fluorescence microscopy relative to control. An outline of the steps: as §1
Experiment [25] has as its system H4. Nature of the experiment: Increase in light chain 3-GFP+ autophagosome vesicle intensity per cell in human H4 cells at 7.6 uM after 24 hrs by high throughput fluorescence microscopy relative to control. An outline of the steps:
as §2

Experiment [26] relates to H4. In words: Induction of light chain 3-GFP level in human H4 cells at 7.6 uM after 24 hrs by high throughput fluorescence microscopy relative to control. A digest of the protocol:
as §3

Each structure is given as a SMILES string.

With `CC[C@H](C)[C@H](NS(=O)(=O)c1cccc2ccccc12)C(=O)N[C@H](C=O)Cc1c[nH]c2ccccc12`, the Activity with H4 [1] is on record as 172.38%; with H4 [2], 151.1%; with H4 [3], 199.27%; in the experiment on H4 [4], 124.74%; in the experiment with H4 [5], 89.37%; in the experiment on H4 [6] it was 64.1%. Besides, the Activity in the experiment with H4 [7] stood at 62.34%; with H4 [8] it was 134.83%; in the experiment with H4 [9], 136.94%; in the experiment with H4 [10], 117.24%; in the experiment on H4 [11], 9.4%.

For `CNC(=O)[C@H](Cc1c[nH]c2ccccc12)NC(=O)[C@@H](CC(=O)NO)CC(C)C` [ILOMASTAT], the Activity in the experiment on H4 [12] came out at 154.31%; in the experiment on H4 [13], 171.42%; with H4 [14] it was 196.42%; in the experiment on H4 [15], 30.69%; with H4 [16], 32.3%; in the experiment on H4 [17] it was 25.77%. Moreover, the Activity in the experiment with H4 [8] is 129.48%; with H4 [9], 115.08%; in the experiment with H4 [10], 104.88%; in the experiment on H4 [11] it was 107.46%; in the experiment on H4 [18], 143.94%.

For `CC(=O)C1=C(O)[C@@H]2[C@H]3c4c[nH]c5cccc(c45)C[C@H]3C(C)(C)N2C1=O` [CYCLOPIAZONIC ACID], the Activity was 178.53% in the experiment with H4 [19]; 162.66% with H4 [20]; 186.44% with H4 [21]; 41.44% in the experiment on H4 [15]; 30.54% in the experiment with H4 [16]; 33.06% in the experiment on H4 [17]. The Activity is on record as 103.58% with H4 [8]; 97.66% with H4 [9]; 96.45% in the experiment with H4 [10]; 96.32% with H4 [11]; 112.62% with H4 [22].

In the case of `Oc1ccc(-c2nc(-c3ccc(F)cc3)c(-c3ccncc3)[nH]2)cc1` [SB-202190], the Activity in the experiment on H4 [23] is recorded as 151.97%; with H4 [24], 160.87%; with H4 [25], 169.71%; in the experiment with H4 [26], 91.14%.
